The results in this text go back to PubChem BioAssay.

Test [1] can be described thus: inhibitors of TNFa-induced NFkB p65 translocation, primary screen, imaging, HUVEC, MLSMR starter and 10KST1 sets (AID 438;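 active = inhibition above 20% together with a positive visual image hit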;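 note: compound added about 3h40 before a 20 min TNFalpha stimulation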;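 for inhibition: signal is the nuclear over cytoplasmic p65 intensity ratio per well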). Conditions: HUVEC TNFa-induced p65 nuclear translocation; cell count: measured here: nuclei count (cytotoxicity indicator), at 2.08 µM; inhibition: at 2 µM, stronger effect = higher value, 0% TNFa-plus-vehicle, 100% no-TNFa wells.
Test [2] in a line: reduction of polyQ htt aggregates in cells – imaging, exon1htt(103Q)mCFP cells, high-content imaging, primary screen (AID 483;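 active = visual image review flags a hit and inhibition of aggregation exceeds 20%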;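 note: compound exposure lasted 3 days before fixation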;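 for nuclei count: percent of the per-plate median nuclei count of sample wells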). Conditions: exon1htt(103Q)mCFP cell line, aggregate imaging, at 2 µM; inhibition of aggregation: stronger effect = higher value; nuclei count: measured here: cell count, toxicity.
A short description of test [3]: endothelial E-selectin expression blockers – imaging, HUVEC, immunofluorescence, MLSMR starter and 10KST1 sets, primary screen (AID 487).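 For inhibition: signal is fraction of cell area covered by stained E-selectin grains.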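 For nuclei count: 100% = median nuclei count of all wells on the same plate.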 Particulars: HUVEC TNFalpha-induced E-selectin immunofluorescence imaging, at 2 µM; inhibition: stronger effect = higher value; nuclei count: measured here: cell number, toxicity.
The target in test [4] is Voltage-gated potassium channel subunit beta-2 (Rattus norvegicus) (UniProt P62483). Kind of test: inhibitors of rat Kvbeta2 reductase activity – biochemical, NADPH fluorescence, primary screen (AID 622;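 active = fluorescence slope higher than the sample average by over 3 SD, cut at about -0.22 in these data, passing the limit was not always enough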;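 note: slope of raw intensity against log time taken from 70 to 1610 s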). Conditions: recombinant KvBeta, 4-cyanobenzaldehyde reduction, at 10 µM, stronger effect = higher value.
Sequence of Voltage-gated potassium channel subunit beta-2 (Rattus norvegicus) (P62483 whole entry, looked up): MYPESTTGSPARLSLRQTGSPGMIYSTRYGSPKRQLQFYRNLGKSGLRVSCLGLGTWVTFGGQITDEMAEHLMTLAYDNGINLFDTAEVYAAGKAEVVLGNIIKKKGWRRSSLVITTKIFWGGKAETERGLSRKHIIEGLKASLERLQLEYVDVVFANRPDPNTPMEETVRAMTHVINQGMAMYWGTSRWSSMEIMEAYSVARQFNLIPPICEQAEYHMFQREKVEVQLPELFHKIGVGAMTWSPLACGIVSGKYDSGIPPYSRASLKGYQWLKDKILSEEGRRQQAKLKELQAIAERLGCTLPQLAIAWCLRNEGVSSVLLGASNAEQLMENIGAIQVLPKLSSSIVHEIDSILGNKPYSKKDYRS
The target is the same in test [5]. The test is described as follows: enhancers of rat Kvbeta2 NADPH turnover – biochemical, NADPH fluorescence, primary screen (AID 623;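 active = NADPH fluorescence slope more negative than the mean of all samples by about 3 SD, 99.7% confidence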;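 note: fluorescence intensity change per second fitted from 20 to 320 s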). Particulars: Recombinant KvBeta, NADPH fluorescence decrease slope, 10 min; at 10 µM; stronger effect = lower value.
The target of test [6] is Alpha-2C adrenergic receptor (Homo sapiens) (UniProt P18825). The test is described as follows: compounds altering alpha2C-coupled GIRK flux – cell-based, HEK293 alpha2C/GIRK1/2, thallium flux, primary screen (AID 624;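 active = fluorescence slope after compound addition differing from the mean of all screened samples at 99.7% confidence, in either direction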;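 note: slope of fluorescence ratio to pre-addition baseline per second over 15 to 24 s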). Conditions: thallium flux BTC fluorescence, at 10 µM, actives lie on both sides.
Sequence of Alpha-2C adrenergic receptor (Homo sapiens) (P18825 whole entry, looked up): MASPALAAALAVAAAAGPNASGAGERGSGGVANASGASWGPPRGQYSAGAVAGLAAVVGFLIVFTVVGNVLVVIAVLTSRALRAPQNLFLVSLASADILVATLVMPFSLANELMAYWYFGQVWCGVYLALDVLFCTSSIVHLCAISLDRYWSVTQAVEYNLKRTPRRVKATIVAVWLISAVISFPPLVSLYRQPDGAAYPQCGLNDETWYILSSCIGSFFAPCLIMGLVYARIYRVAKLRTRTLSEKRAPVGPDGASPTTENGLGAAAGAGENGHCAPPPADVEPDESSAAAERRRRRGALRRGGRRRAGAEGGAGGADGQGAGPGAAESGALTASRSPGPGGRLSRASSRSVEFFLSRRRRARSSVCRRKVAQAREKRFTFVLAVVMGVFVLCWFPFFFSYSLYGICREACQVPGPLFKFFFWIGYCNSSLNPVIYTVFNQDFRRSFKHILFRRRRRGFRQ
The nature of test [7]: inhibitors of larval lipid processing in zebrafish, primary screen, whole organism, PED6 fluorescence, gall bladder and intestine (AID 686;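 active = a full or partial loss of lipid-probe fluorescence in the fish gall bladder, intestine or both, judged by eye; inactive = no fluorescence loss, or compound toxic to the fish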;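 note: larvae 5 to 7 days old with five fish per well; signal comes from phospholipase A2 cleavage of quenched PED6 carried via bile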). Particulars: Zebrafish larvae PED6 lipid processing, fluorescence scoring; screened at 20 µM (by protocol). The essentials: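 System: live zebrafish larvae aged 5-7 days, whole organism; measure: graded gall bladder and intestinal fluorescence inhibition per well; incubation: overnight exposure; reagent: ingested quenched lipid PED6 at 100 nM; signal: By-eye fluorescence microscopy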

Test [8] can be described thus: blockers of RIG-like receptor reporter activation – cell-based, Sendai virus stimulus, luciferase, 10K MLSCN set, TLR/RLR signaling modifier project, primary screen (AID 602276;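 active = inhibition at or above 50% at 10 µM; inactive = inhibition below 50%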;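 note: firefly luciferase from ISG56 promoter only with Renilla not read in this screen; 0% = Sendai virus plus DMSO and 100% = medium plus DMSO without virus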). Particulars: HEK293 RL24 IRF3 luciferase reporter, at 10 µM, stronger effect = higher value.
Test [9] is described as follows: TLR3 IRF3 reporter activation blockers – cell-based, poly I:C stimulus, luciferase, 10K MLSCN set, primary screen (AID 602277;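 active = inhibition of the reporter signal at or above 50%; inactive = inhibition below 50%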). Conditions: HEK293-TLR3 RL24 IRF3 luciferase reporter, at 10 µM, stronger effect = higher value.

Activity calls are given as the source filed them.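 Rule for the calls, unless noted: active = visually confirmed hit in the image check and inhibition above 20%; inconclusive = visually confirmed hit but inhibition not above 20%; inactive = no visual hit in the image check.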

`COC(=O)c1ccccc1NC(=O)c1cnc2sccn2c1=O`: the cell count in [1] is 505. In addition, the inhibition in test [1] is -19.2% (inactive); in test [3] it was 14.9% (inactive); in [8] it was 5.91% (inactive); in [9], -1.07% (inactive). In addition, the inhibition of aggregation in test [2] is 14% (inactive). Moreover, the nuclei count in test [2] turned out to be 77.5%; in test [3], 98%. Further, the fluorescence slope in [4] was -0.369 (inactive). Moreover, the NADPH fluorescence slope in test [5] was -5.8e-05 (inactive). The slope in test [6] is 0.00479 (inactive). The molecule was classed as inactive in test [7].

As for `COc1ccccc1NC(=O)NC(N)=O`, the cell count in [1] came to 580. Also, the inhibition in test [1] is 0.5% (inactive); in test [3], -36.1% (inactive); in [8] it was 2.43% (inactive); in test [9], 1.16% (inactive). The inhibition of aggregation in test [2] is -22.8% (inactive). Moreover, the nuclei count in test [2] was 104%; in test [3], 115%. Moreover, in test [4], the fluorescence slope is -0.386 (inactive). Further, the NADPH fluorescence slope in test [5] was 4.8e-06 (inactive). Besides, the slope in test [6] was 0.00503 (inactive). Moreover, the outcome in test [7] was inactive.

Consider `O=C(Nc1ccc2c(c1)OCO2)N1CCN(c2ncccn2)CC1`, for which, in test [1], the cell count came out at 342. Also, the inhibition in test [1] is 10.3% (inactive); in test [3], -38.9% (inactive); in test [8], -23.4% (inactive); in test [9] it was -41.5% (inactive). Also, in [2], the inhibition of aggregation is -5.6% (inactive). The values for the nuclei count in test [2] and in test [3] were 107% and 118%, respectively. Moreover, the fluorescence slope in test [4] is -0.421 (inactive). Moreover, the NADPH fluorescence slope in test [5] was -3.9e-06 (inactive). In test [6], the slope was 0.00535 (inactive). Further, in test [7], the call was inactive.

Regarding `COCCN1C=C(C(=O)OC)C(c2cc3c(cc2Br)OCO3)C(C(=O)OC)=C1`, the cell count in test [1] is 629. In addition, the inhibition in test [1] was -7.8% (inactive); in [3], 48.4% (inactive); in [8], 13.3% (inactive); in [9], 20.6% (inactive). For the same molecule, the inhibition of aggregation in test [2] was 1.1% (inactive). Also, the results for the nuclei count in test [2] and in test [3] were 112% and 46.8%, respectively. The fluorescence slope in test [4] is -0.377 (inactive). Moreover, in test [5], the NADPH fluorescence slope is -6e-05 (inactive). Moreover, in test [6], the slope is 0.00391 (inactive). In [7], the outcome was inactive.

`CC(=O)c1cccc(NC(=O)NCc2ccco2)c1`: in [1], the cell count was 385. For the same molecule, the inhibition in [1] is 0.8% (inactive); in test [3] it was -43.8% (inactive); in [8] it was -3.74% (inactive); in test [9] it was -37.3% (inactive). In addition, the inhibition of aggregation in [2] is -4.5% (inactive). Besides, the nuclei count in [2] amounted to 74.6%; in test [3] it was 79.8%. Moreover, the fluorescence slope in test [4] was -0.386 (inactive). Further, the NADPH fluorescence slope in test [5] is 6.8e-06 (inactive). In test [6], the slope was 0.00558 (inactive). The result in test [7] was inactive.

Turning to `O=C(COc1ccc(S(=O)(=O)NC2CCCCC2)cc1)NCc1ccccn1`, the cell count in [1] was determined as 400. Besides, the inhibition is -5.1% (inactive) in [1], -8.3% (inactive) in test [3], -5.78% (inactive) in [8] and 1.29% (inactive) in [9]. The inhibition of aggregation in test [2] is -2.7% (inactive). Moreover, the nuclei count in [2] is 101%; in test [3], 107%. In test [4], the fluorescence slope was -0.401 (inactive). In test [5], the NADPH fluorescence slope was -1.8e-06 (inactive). Also, the slope in test [6] was 0.00588 (inactive). Besides, the molecule was classed as inactive in test [7].

In the case of `CCOC(=O)c1ccc2[nH]c3c(c2c1)CCCCC3=O`, the cell count in [1] stood at 681. For the same molecule, the inhibition in [1] was -11% (inactive); in test [3] it was 32% (inactive); in test [8] it was -36.8% (inactive); in [9] it was -77.8% (inactive). Further, in [2], the inhibition of aggregation is -12.9% (inactive). For the same molecule, the nuclei count in test [2] was found to be 106%; in test [3], 96.5%. Further, the fluorescence slope in test [4] is -0.389 (inactive). The NADPH fluorescence slope in test [5] was -5.3e-05 (inactive). Moreover, the slope in [6] was 0.00399 (inactive). In addition, the outcome in test [7] was inactive.

Regarding `CCn1c(SCC(=O)Nc2ccccc2N2CCCCC2)nc2c1c(=O)n(C)c(=O)n2C`, the cell count in [1] came out at 490. For the same molecule, the inhibition in test [1] was -5.6% (inactive); in [3] it was -15.6% (inactive); in test [8] it was 16.1% (inactive); in test [9] it was 18.7% (inactive). Moreover, the inhibition of aggregation in test [2] is 19.9% (inactive). Moreover, the nuclei count in [2] came out at 93.1%; in test [3], 89.4%. For the same molecule, the fluorescence slope in [4] is -0.338 (inactive). For the same molecule, the NADPH fluorescence slope in test [5] was -6.7e-05 (inactive). In addition, the slope in test [6] was 0.00404 (inactive). For the same molecule, the outcome in test [7] was inactive.

For the molecule `CSc1nnc(-c2ccccc2)n1C`, in [1], the cell count was determined as 645. For the same molecule, the inhibition in [1] is -13.1% (inactive); in test [3], -16.6% (inactive); in test [8] it was 16.8% (inactive); in [9] it was 17.4% (inactive). Also, the inhibition of aggregation in test [2] was -35.1% (inactive). For the same molecule, the nuclei count in test [2] was 111%; in [3], 108%. Besides, in test [4], the fluorescence slope was -0.398 (inactive). In addition, the NADPH fluorescence slope in test [5] is -6.9e-06 (inactive). Moreover, in test [6], the slope is 0.00519 (inactive). Besides, the call in test [7] was inactive.

As to `Cc1nc2ccc(C(=O)O)cc2c2c1CC(C)S2` (configuration not stated), the cell count in test [1] came out at 462. For the same molecule, the inhibition is -3.8% (inactive) in test [1], -20.4% (inactive) in test [3], 13.9% (inactive) in test [8] and 11.7% (inactive) in [9]. In test [2], the inhibition of aggregation is -4% (inactive). Also, the nuclei count came to 106% in test [2] and 104% in [3]. In addition, in [4], the fluorescence slope is -0.38 (inactive). Besides, the NADPH fluorescence slope in test [5] is -4.3e-05 (inactive). Besides, the slope in test [6] was 0.00518 (inactive). The molecule was called inactive in test [7].

As for `O=C(Nc1ccc(-c2nc3ncccc3o2)cc1)c1ccc(Br)o1`, the cell count in [1] came to 340. The inhibition was 25.6% (inactive) in test [1], 8.6% (inactive) in test [3], -28.6% (inactive) in test [8] and -98.2% (inactive) in test [9]. In addition, the inhibition of aggregation in [2] is -3.8% (inactive). In addition, the nuclei count in test [2] came out at 89.7%; in [3], 100%. Moreover, the fluorescence slope in test [4] is -0.125 (active). Also, the NADPH fluorescence slope in test [5] was -3.3e-06 (inactive). Besides, the slope in [6] was 0.00525 (inactive). The call in test [7] was inactive.
